Results from different studies.
Lines come from different studies, so protocols differ.
Effect on: enzyme activity
Mode: inhibitor
LCK phosphorylated: Tyrosine-protein kinase Lck, phosphorylated (LCK, Homo sapiens, UniProt P06239)
LCK: Tyrosine-protein kinase Lck (LCK, Homo sapiens, UniProt P06239)

With `COc1cc(Cl)c(C(=O)N[C@@H](CN[C@H]2CC[C@@H](N)CC2)Cc2ccc(C#N)cc2)cc1-c1ccc(CN[C@H](C)c2ccc(C)cc2)o1` the remaining activity was 85% (LCK phosphorylated; 1 µM).
With `O=C(Nc1cnn(-c2csc(C(=O)NC3COC3)c2)c1)Nc1ccccc1Cl` the remaining activity was 99.1% (LCK; 5 µM).
With `COc1cc(Nc2cnc(C#N)c(O[C@H](C)CN(C)C)n2)ncc1-c1cnn(C)c1` the remaining activity was 60% (LCK; radiometric; 1 µM).
The remaining activity of `CCN(CC)c1ccc(C2=NNC(=O)CC2C)cc1[N+](=O)[O-]` (centres unmarked) is reported as 118% (LCK; 10 µM).
With `O=c1cc(-c2cccc3c2Sc2ccccc2S3)oc(N2CCOCC2)c1` the remaining activity was 98.1% (LCK; 0.5 µM).
The remaining activity of `CC(C)(C)c1nc2c(s1)c1nc(N)ncc1c1ccc(NS(=O)(=O)c3c(F)cccc3F)c(F)c12` is reported as 80% (LCK; radiometric; 1 µM).
`Cc1[nH]c(/C=C2\C(=O)Nc3ccc(F)cc32)c(C)c1C(=O)N[C@H]1CCN(C(=O)N(C)C)C1` has a remaining activity of 42% (LCK; 1 µM).
The remaining activity of `O=C1Nc2ccc(Cl)cc2C1=Cc1cc(Cl)c(O)c(Cl)c1` is reported as 88.2% (LCK; 0.5 µM).
`Cc1sc(C(=O)NC2COC2)cc1-n1cc(NC(=O)Nc2c(F)cccc2Cl)cn1` has a remaining activity of 46.5% (LCK; 10 µM).
With `C[S+]([O-])c1ccc(-c2nc(-c3ccncc3)c(-c3ccc(F)cc3)[nH]2)cc1` (centres unmarked) the remaining activity was 95% (LCK; 0.5 µM).
For `CCCOc1ccc(OC)c(F)c1C(=O)c1ccc(C(=O)N[C@@H]2CNC[C@H]2NC(=O)c2ccc3[nH]ncc3c2)cc1`, the remaining activity was 21% (LCK; 10 µM).
With `Nc1nc(NC2CCCCC2)sc1C(=O)c1ccccc1` the remaining activity was 86% (LCK; 10 µM).
For `Cc1ccc(NC(=O)c2ccc(C)c(C(F)(F)F)c2)cc1C#Cc1nn(C2CCC(O)CC2)c2ncnc(N)c12` (centres unmarked), the remaining activity was 0% (LCK phosphorylated; 10 µM).
`CC(C)(C)C(=O)c1sc(NC2CCCCC2)nc1N` has a remaining activity of 85% (LCK; 10 µM).
For `COc1cc2ncnc(Nc3cccc(Cl)c3)c2cc1OC`, the remaining activity was 74.9% (LCK; 0.5 µM).
`FC(F)c1nc2ccccc2n1-c1nc(N2CCOCC2)nc(N2CCOCC2)n1` gave a remaining activity of 89% (LCK; 10 µM).
`Oc1cccc(-c2nc(N3CCOCC3)c3oc4ncccc4c3n2)c1` has a remaining activity of 98% (LCK; 0.5 µM).
For `Cc1cnc(NC2CCOCC2)nc1-n1cnc(C(=O)NC(CN)c2cc(F)cc(Cl)c2)c1` (centres unmarked), the remaining activity was 109% (LCK phosphorylated; radiometric; 1 µM).
`Cc1ccc(NC(=O)c2ccc(CN3CCN(C)CC3)cc2)cc1Nc1nccc(-c2cncc(-c3oncc3C)c2)n1` gave a remaining activity of no more than 50% (LCK; 0.5 µM).
For `COc1cc(Nc2c(C#N)cnc3cc(OCCCN4CCN(C)CC4)c(OC)cc23)c(Cl)cc1Cl`, the remaining activity was 1.88% (LCK; 0.5 µM).
